Experimental data from ChEMBL document CHEMBL1154599 (J Med Chem, 2009).
Calls of active or inactive are those of the source. The rule behind the calls is not given here.

Experiments:
[1] = Dissociation constant, pKa by potentiometric titration; format: physicochemical
Outline: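 5 × 10^-4 M sample in 0.15 M KCl acidified to pH 1.8 with 0.5 M HCl, then titrated to pH 12.2 with carbonate-free 0.5 M KOH. Run at 25 ± 0.5 °C under slow argon flow, with a blank titration for standardization. pKa taken from the Bjerrum difference curve.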

[2] = Octanol-water partition coefficient, log P by potentiometric titration; format: physicochemical
[3] = Aqueous solubility at pH 7.4 by turbidimetric method; format: physicochemical; details: aqueous solution
Outline: (§1)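 DMSO stock of compound added in 2 μL portions, about 10 additions, to 50 mM Tris-HCl pH 7.4 or 50 mM acetate pH 3.0 at room temperature, final DMSO below 5%. Precipitation read as light-scattering absorbance rise at 600-820 nm. Solubility limit taken from a bilinear fit of absorbance against DMSO volume. Three independent assays, mean ± SEM.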

[4] = Aqueous solubility at pH 3.0 by turbidimetric method; format: physicochemical; details: aqueous solution; outline: as §1
[5] = Permeability across PAMPA membrane assessed as amount of drug reaching acceptor compartment at 2.5 mM by HDM-PAMPA assay; format: ADME; details: 2500 µM
Outline: (§2)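 Hexadecane artificial membrane (0.75 μL per well, applied as 5% v/v in hexane, hexane evaporated) on polycarbonate filters; donor and acceptor in 0.1 M phosphate buffer pH 6.8 with 5% DMSO (iso-pH); 5 h at room temperature, shaking at 75 rpm; quadruplicate. Donor and acceptor concentrations read by UV at λmax. Retention, CA(t)/CD(0) and Pe calculated by the stated equations, τLAG neglected; membrane integrity checked by electrical resistance.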

[6] = Permeability across PAMPA membrane assessed as permeability coefficient at 2.5 mM by HDM-PAMPA assay; format: ADME; details: 2500 µM; outline: as §2
Mus musculus [7] = experiment: Ex vivo inhibition of MAO-B in C57Bl mouse brain at 3 mg/kg, po or 3 mg/kg, ip after 1 hr by radioenzymatic assay; format: functional, organism-based
Outline: (§3)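 C57Bl mice (n = 6 per group) dosed orally or intraperitoneally at 3 mg/kg and killed 1 h later. Brains homogenized in 0.1 M phosphate pH 7.40. MAO-A ([14C]5-HT) and MAO-B ([14C]PEA) activities measured by radioenzymatic assay. Mean ± SEM, ANOVA with Dunnett's test.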

Mus musculus [8] = experiment: Ex vivo inhibition of MAO-A in C57Bl mouse brain at 3 mg/kg, po or 3 mg/kg, ip after 1 hr by radioenzymatic assay; format: functional, organism-based; outline: as §3
Mus musculus [9] = experiment: Ex vivo inhibition of MAO-B in C57Bl mouse brain at 0.5 mg/kg, po after 30 mins by radioenzymatic assay; format: functional; set-up: scale not given: the % may be the effect or the level left
Outline: (§4)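 C57Bl mice (n = 6 per group) given 0.5 mg/kg orally and killed at 0.5, 1, 2, 4, 8 or 16 h. Brain homogenates in 0.1 M phosphate pH 7.40 assayed radioenzymatically for MAO-B with [14C]PEA. Mean ± SEM, ANOVA with Dunnett's test.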

Mus musculus [10] = experiment: Ex vivo inhibition of MAO-B in C57Bl mouse brain at 0.5 mg/kg, po after 1 hr by radioenzymatic assay; format: functional; set-up: scale not given: the % may be the effect or the level left; outline: as §4
Mus musculus [11] = experiment: Ex vivo inhibition of MAO-B in C57Bl mouse brain at 0.5 mg/kg, po after 2 hrs by radioenzymatic assay; format: functional; set-up: scale not given: the % may be the effect or the level left; outline: as §4
Mus musculus [12] = experiment: Ex vivo inhibition of MAO-B in C57Bl mouse brain at 0.5 mg/kg, po after 8 hrs by radioenzymatic assay; format: functional; set-up: scale not given: the % may be the effect or the level left; outline: as §4
Mus musculus [13] = species on record: Mus musculus; experiment: Ex vivo inhibition of MAO-B in C57Bl mouse brain after 1 hr by radioenzymatic assay; format: functional
Cytochrome P450 1A2 = molecular target: T1, Cytochrome P450 1A2 (Homo sapiens, UniProt P05177); experiment: Inhibition of human recombinant CYP1A2; format: ADME
T1 sequence (P05177 whole entry): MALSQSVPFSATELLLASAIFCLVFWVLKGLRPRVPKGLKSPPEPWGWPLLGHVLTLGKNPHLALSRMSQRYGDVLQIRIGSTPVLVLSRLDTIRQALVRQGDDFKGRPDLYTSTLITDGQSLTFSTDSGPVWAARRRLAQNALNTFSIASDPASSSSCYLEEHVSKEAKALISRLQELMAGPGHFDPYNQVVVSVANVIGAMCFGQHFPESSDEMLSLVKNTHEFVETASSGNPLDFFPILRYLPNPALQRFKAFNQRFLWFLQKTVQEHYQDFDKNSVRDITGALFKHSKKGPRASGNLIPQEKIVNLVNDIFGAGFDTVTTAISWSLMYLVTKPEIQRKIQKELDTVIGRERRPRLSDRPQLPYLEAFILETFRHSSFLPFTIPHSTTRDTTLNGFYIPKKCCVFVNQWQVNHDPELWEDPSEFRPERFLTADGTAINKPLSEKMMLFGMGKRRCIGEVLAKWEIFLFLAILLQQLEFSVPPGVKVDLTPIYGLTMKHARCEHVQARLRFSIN
Outline: (§5)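 Recombinant human CYP supersomes were incubated at 37 C in incubation/NADPH regenerating buffer with isoform-specific substrates that turn fluorescent on metabolism. The substrate was 3-cyano-7-ethoxycoumarin for CYP1A2 and 7-methoxy-4-trifluoromethylcoumarin for CYP2C9. Fluorescence was read at the appropriate excitation/emission wavelengths, with a literature inhibitor as positive control in each assay.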

Cytochrome P450 2C9 = Cytochrome P450 2C9 (Homo sapiens, UniProt P11712); experiment: Inhibition of human recombinant CYP2C9; format: ADME; outline: as §5
Cytochrome P450 2C19 = Cytochrome P450 2C19 (Homo sapiens, UniProt P33261); experiment: Inhibition of human recombinant CYP2C19; format: ADME
Outline: (§6)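 Human recombinant CYP supersomes incubated at 37 °C with compound in NADPH-regenerating buffer, with fluorogenic substrates: 3-cyano-7-ethoxycoumarin for CYP2C19, […] for CYP3A4. Fluorescence read on a plate reader. Known isoform inhibitors run as positive controls in every assay.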

Cytochrome P450 2D6 = Cytochrome P450 2D6 (Homo sapiens, UniProt P10635); experiment: Inhibition of human recombinant CYP2D6; format: ADME
Outline: (§7)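 Human recombinant CYP isoenzymes (supersomes) were incubated at 37 C with the test compound in incubation/NADPH-regenerating buffer plus a fluorogenic substrate. The substrate was 3-[2-(N,N-diethyl-N-methylammonium)ethyl]-7-methoxy-4-methylcoumarin for CYP2D6 and 7-methoxy-4-phenylcoumarin for CYP2E1. Fluorescent product was read at isoform-appropriate wavelengths, with a literature inhibitor as positive control. IC50 came from nonlinear regression of at least seven concentrations, each in duplicate.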

Cytochrome P450 2E1 = Cytochrome P450 2E1 (Homo sapiens, UniProt P05181); experiment: Inhibition of human recombinant CYP2E1; format: ADME; outline: as §7
Cytochrome P450 3A4 = Cytochrome P450 3A4 (Homo sapiens, UniProt P08684); experiment: Inhibition of human recombinant CYP3A4; format: ADME; outline: as §6
SH-SY5Y = experiment: Cytotoxicity against human SH-SY5Y cells after 24 hrs by MTS assay; format: functional, cell-based
Outline: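 Human neuroblastoma SH-SY5Y cells kept in DMEM with 10% heat-inactivated FBS. Seeded at 6.25 × 10^4/cm2 and grown 72 h to subconfluence. Switched to serum-free neurobasal medium 30 min before compound, then 24 h at 37 °C with 1, 3, 10, 30 or 100 μM compound. Viability read by colorimetric MTS assay.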

[14] = molecular target: Amine oxidase [flavin-containing] B (Homo sapiens) (UniProt P27338); experiment: Inhibition of MAO-B in human platelet rich plasma by radioenzymatic assay
Amine oxidase [flavin-containing] B (Homo sapiens), sequence (P27338 whole entry, looked up): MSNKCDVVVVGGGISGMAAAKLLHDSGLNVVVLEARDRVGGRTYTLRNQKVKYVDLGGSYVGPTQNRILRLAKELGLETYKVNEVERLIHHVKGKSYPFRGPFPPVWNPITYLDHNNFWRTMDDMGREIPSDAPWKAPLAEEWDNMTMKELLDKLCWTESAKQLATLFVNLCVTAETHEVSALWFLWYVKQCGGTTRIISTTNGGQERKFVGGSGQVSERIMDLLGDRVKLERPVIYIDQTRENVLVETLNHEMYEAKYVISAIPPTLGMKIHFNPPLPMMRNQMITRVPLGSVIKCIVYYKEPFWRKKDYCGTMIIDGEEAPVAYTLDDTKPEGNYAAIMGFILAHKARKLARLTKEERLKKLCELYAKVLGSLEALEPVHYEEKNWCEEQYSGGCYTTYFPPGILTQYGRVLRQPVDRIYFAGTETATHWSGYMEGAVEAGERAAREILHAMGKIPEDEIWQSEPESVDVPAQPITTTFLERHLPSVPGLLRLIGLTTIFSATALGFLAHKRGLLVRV

Cytochrome P450 2C9, sequence (P11712 whole entry): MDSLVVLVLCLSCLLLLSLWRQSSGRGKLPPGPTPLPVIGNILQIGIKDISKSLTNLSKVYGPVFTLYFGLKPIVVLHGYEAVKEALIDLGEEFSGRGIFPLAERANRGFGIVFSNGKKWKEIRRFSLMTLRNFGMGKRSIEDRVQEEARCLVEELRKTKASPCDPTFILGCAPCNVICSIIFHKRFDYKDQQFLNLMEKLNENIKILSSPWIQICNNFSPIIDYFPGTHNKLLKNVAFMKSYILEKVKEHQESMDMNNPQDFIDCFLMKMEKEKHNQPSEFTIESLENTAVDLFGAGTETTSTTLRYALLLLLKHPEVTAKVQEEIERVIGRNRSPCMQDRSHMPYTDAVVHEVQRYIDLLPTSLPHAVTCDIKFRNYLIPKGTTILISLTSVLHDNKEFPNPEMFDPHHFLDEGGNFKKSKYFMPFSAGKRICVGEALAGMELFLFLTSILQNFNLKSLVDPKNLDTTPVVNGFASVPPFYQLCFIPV
Cytochrome P450 2E1, sequence (P05181 whole entry): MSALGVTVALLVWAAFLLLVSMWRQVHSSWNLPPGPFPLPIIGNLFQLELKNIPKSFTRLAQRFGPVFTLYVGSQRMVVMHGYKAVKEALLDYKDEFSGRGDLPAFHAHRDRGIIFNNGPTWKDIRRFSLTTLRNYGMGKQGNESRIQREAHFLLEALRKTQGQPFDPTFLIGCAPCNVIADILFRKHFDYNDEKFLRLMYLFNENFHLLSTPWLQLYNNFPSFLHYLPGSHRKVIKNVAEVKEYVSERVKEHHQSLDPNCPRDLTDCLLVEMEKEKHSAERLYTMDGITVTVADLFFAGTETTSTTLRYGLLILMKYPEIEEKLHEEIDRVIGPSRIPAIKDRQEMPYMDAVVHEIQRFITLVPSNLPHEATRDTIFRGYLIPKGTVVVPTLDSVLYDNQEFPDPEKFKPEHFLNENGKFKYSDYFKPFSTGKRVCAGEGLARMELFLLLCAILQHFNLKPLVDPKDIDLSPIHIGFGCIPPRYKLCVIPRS
Cytochrome P450 3A4, sequence (P08684 whole entry): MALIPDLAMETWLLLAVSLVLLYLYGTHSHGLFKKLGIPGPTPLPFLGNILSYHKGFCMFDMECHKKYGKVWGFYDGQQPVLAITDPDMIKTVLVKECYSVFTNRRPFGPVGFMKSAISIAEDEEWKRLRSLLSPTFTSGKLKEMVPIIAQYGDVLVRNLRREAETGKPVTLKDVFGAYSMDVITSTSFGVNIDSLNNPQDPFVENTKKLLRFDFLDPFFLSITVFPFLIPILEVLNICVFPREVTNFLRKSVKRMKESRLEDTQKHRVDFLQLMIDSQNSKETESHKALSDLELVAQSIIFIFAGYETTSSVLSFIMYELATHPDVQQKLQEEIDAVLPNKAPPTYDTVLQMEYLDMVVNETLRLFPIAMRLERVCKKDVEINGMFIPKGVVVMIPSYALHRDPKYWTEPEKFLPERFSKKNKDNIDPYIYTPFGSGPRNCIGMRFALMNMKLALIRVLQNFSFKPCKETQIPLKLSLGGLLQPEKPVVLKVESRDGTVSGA
Cytochrome P450 2D6, sequence (P10635 whole entry, canonical isoform): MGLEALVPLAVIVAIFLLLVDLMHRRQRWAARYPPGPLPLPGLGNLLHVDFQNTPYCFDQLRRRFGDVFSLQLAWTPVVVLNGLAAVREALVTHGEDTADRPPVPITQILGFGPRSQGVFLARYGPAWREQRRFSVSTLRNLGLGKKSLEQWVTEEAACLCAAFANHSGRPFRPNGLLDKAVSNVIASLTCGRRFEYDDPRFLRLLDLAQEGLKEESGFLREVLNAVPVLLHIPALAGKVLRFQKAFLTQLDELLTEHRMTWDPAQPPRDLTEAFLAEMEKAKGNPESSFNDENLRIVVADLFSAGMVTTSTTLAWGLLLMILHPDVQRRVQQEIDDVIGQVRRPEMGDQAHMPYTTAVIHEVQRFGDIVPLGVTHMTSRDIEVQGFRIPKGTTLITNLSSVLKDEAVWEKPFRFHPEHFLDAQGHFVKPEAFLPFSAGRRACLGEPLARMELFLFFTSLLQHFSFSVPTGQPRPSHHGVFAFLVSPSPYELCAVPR
Cytochrome P450 2C19, sequence (P33261 whole entry, canonical isoform): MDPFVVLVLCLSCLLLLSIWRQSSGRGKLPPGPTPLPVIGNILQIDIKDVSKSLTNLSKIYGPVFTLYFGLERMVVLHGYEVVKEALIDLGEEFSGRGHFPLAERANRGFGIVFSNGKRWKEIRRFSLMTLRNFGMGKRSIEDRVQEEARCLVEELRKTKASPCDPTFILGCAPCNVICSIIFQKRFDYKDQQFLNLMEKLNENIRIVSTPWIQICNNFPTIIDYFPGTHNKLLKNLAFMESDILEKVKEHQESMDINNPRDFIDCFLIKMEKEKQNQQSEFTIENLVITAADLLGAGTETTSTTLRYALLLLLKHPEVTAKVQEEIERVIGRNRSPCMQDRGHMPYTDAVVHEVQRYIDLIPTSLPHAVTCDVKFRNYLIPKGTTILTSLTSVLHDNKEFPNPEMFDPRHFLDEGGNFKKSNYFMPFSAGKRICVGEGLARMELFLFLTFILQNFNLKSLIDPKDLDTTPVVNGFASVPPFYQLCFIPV

pKa [1]: 7.18 | logP [2]: 2.49 | solubility kinetic [3]: 52 µg/mL | solubility kinetic [4]: 2.82 mg/mL | permeability [5]: 33.8% | log Pe [6]: -3.48 cm/s | IC50 (Cytochrome P450 1A2): > 5 µM | IC50 (Cytochrome P450 2C9): > 5 µM | IC50 (Cytochrome P450 2C19): > 5 µM | IC50 (Cytochrome P450 2D6): > 5 µM | IC50 (Cytochrome P450 2E1): > 5 µM | IC50 (Cytochrome P450 3A4): > 5 µM | IC50 [14]: 3 nM
Compound: CNCc1cc(=O)oc2cc(OCc3cccc(Cl)c3)ccc12.CS(=O)(=O)O
Activity (Mus musculus [7]): Active | Activity (Mus musculus [8]): inactive | Activity (Mus musculus [9]): 84% | Activity (Mus musculus [10]): 86% | Activity (Mus musculus [11]): 90% | Activity (Mus musculus [12]): 60% | ED50 (Mus musculus [13]): 0.24 mg/kg | IC50 (SH-SY5Y): 29.7 µM
